The species named for this test is Homo sapiens. Nature of the test: Thermal stabilization of human telomeric G-quadruplex FAM-TTAGGGTTAGGGTTAGGGTTAGGG-TAMRA DNA assessed as change in melting temperature at 1:5 DNA:ligand ratio by FRET assay. In a few lines:
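FRET melting of 200 nM dual-labelled quadruplex in 50 mM Tris-HCl with KCl (100 mM for htelo and hras-1, 10 mM for KRAS and hras-2). Ligand at r = 5 ([ligand]/[quadruplex]; hras-2 tabulated at r = 4). Samples held 5 min at 20 °C, then heated 1 °C/min to 95 °C. ΔTM is the TM with ligand minus TM without ligand (±0.5 K). For hras-1 both biphasic transitions are given.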

Consider `NCCOc1cc(C(=O)Nc2cc(OCCN)c3ccccc3n2)nc(C(=O)Nc2cc(OCCN)c3ccccc3n2)c1`, for which the deltaTm is 35 K.

The values above are taken from ChEMBL document CHEMBL2346582, “Guanidino anthrathiophenediones as G-quadruplex binders: uptake, intracellular localization, and anti-Harvey-Ras gene activity in bladder cancer cells” (J Med Chem, 2013).
